Measurements: the M2OR odorant receptor database

How the values were obtained:
Conditions in all cases: stereoisomer not certain
OR51L1 (Homo sapiens) = biological target: T1, OR51L1 (Homo sapiens) (UniProt Q8NGJ5)
T1 sequence (whole entry): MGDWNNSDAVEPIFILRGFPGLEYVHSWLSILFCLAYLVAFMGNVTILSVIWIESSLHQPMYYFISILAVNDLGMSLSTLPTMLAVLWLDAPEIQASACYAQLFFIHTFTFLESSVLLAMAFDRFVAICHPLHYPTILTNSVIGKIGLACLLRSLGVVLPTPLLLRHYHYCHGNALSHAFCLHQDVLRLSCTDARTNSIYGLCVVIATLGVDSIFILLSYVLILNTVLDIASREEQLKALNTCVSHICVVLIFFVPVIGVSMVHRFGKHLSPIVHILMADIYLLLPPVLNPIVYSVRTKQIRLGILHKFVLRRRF
How it was run: (§1)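 Transient luciferase assays in mammalian cell lines were common, though methods varied by source. The values come from published papers and their supplementary material, with extra details from the original authors when needed. Responsive refers to a measured signal the original authors judged statistically different from baseline, and non-responsive (inactive) to the remainder.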

OR52D1 (Homo sapiens) = biological target: T2, OR52D1 (Homo sapiens) (UniProt Q9H346)
T2 sequence (whole entry): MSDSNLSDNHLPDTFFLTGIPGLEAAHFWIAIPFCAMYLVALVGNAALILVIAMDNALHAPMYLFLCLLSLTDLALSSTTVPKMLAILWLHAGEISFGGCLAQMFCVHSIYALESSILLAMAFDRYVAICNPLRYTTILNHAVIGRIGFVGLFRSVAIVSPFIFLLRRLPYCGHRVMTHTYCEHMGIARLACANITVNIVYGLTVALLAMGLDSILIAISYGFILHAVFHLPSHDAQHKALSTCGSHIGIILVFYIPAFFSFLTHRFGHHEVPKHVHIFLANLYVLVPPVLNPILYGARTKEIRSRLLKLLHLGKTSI
How it was run: as §1

OR52A1 (Homo sapiens) = biological target: T3, OR52A1 (Homo sapiens) (UniProt Q9UKL2)
T3 sequence (whole entry): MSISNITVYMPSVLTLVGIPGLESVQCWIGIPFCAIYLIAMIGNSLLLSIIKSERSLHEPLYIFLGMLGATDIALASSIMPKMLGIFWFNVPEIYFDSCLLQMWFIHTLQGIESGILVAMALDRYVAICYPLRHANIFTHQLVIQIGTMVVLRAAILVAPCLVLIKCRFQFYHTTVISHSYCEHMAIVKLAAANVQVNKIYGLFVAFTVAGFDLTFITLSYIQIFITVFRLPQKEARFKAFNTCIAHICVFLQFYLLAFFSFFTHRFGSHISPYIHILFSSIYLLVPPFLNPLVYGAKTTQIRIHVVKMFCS
How it was run: as §1

OR52B2 (Homo sapiens) = biological target: T4, OR52B2 (Homo sapiens) (UniProt Q96RD2)
T4 sequence (whole entry): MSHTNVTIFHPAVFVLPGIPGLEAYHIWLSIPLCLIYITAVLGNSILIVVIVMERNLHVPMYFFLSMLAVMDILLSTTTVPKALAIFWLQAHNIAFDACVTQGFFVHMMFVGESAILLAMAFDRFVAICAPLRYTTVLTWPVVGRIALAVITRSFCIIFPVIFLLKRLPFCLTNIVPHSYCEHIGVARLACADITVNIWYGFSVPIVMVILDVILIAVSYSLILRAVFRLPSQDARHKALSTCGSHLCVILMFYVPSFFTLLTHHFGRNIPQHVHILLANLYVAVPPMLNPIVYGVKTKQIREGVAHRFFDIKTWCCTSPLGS
How it was run: as §1
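Also: active if original authors judged signal statistically different from baseline.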

## CCCCCCCC(C)=O
OR51L1 (Homo sapiens)
  odorant receptor agonist call: inactive
OR52D1 (Homo sapiens)
  odorant receptor agonist call: inactive

## CCC(=O)O
OR51L1 (Homo sapiens)
  odorant receptor agonist call: inactive
OR52D1 (Homo sapiens)
  odorant receptor agonist call: active

## CC(C)=CCCC(C)=CCO
OR51L1 (Homo sapiens)
  odorant receptor agonist call: inactive
OR52D1 (Homo sapiens)
  odorant receptor agonist call: inactive

## CCCCCC=O
OR51L1 (Homo sapiens)
  odorant receptor agonist call: inactive
OR52D1 (Homo sapiens)
  odorant receptor agonist call: inactive

## O=C(c1ccccc1)c1ccccc1
OR51L1 (Homo sapiens)
  odorant receptor agonist call: inactive

## CCCCCO
OR51L1 (Homo sapiens)
  odorant receptor agonist call: inactive

## CCCCCCCCCCO
OR51L1 (Homo sapiens)
  odorant receptor agonist call: inactive
OR52D1 (Homo sapiens)
  odorant receptor agonist call: inactive

## CCCCCCC(C)O (configuration not stated)
OR52D1 (Homo sapiens)
  odorant receptor agonist call: inactive

## c1cscn1
OR52D1 (Homo sapiens)
  odorant receptor agonist call: active

## CCCCCCCCC(=O)O
OR51L1 (Homo sapiens)
  odorant receptor agonist call: inactive
OR52A1 (Homo sapiens)
  odorant receptor agonist call: inactive
OR52B2 (Homo sapiens)
  odorant receptor agonist call: inactive
OR52D1 (Homo sapiens)
  odorant receptor agonist call: active

## CCCCCCCCO
OR51L1 (Homo sapiens)
  odorant receptor agonist call: inactive
OR52D1 (Homo sapiens)
  odorant receptor agonist call: inactive

## CCCCCCO
OR51L1 (Homo sapiens)
  odorant receptor agonist call: inactive
OR52D1 (Homo sapiens)
  odorant receptor agonist call: inactive

## CC(C)=CCCC(C)CCO (configuration not stated)
OR51L1 (Homo sapiens)
  odorant receptor agonist call: inactive

## CCCC(=O)OCC
OR52D1 (Homo sapiens)
  odorant receptor agonist call: active

## OCc1ccccc1
OR52D1 (Homo sapiens)
  odorant receptor agonist call: active

## CC=Cc1ccc(OC)cc1
OR52D1 (Homo sapiens)
  odorant receptor agonist call: active

## CC(C)=CCCC(C)CC=O (configuration not stated)
OR52D1 (Homo sapiens)
  odorant receptor agonist call: inactive

## CCCCC(C)=O
OR51L1 (Homo sapiens)
  odorant receptor agonist call: inactive

## CCCCCCCO
OR51L1 (Homo sapiens)
  odorant receptor agonist call: inactive
OR52D1 (Homo sapiens)
  odorant receptor agonist call: inactive

## CCCCCCCC(=O)[O-].[H+]
OR51L1 (Homo sapiens)
  odorant receptor agonist call: inactive
OR52D1 (Homo sapiens)
  odorant receptor agonist call: active

## CCCCCCCCCC(=O)[O-].[H+]
OR51L1 (Homo sapiens)
  odorant receptor agonist call: inactive
OR52D1 (Homo sapiens)
  odorant receptor agonist call: inactive

## CC12CCC(CC1=O)C2(C)C (configuration not stated)
OR51L1 (Homo sapiens)
  odorant receptor agonist call: inactive
OR52D1 (Homo sapiens)
  odorant receptor agonist call: inactive

## CCCCCCC(=O)OCC
OR52D1 (Homo sapiens)
  odorant receptor agonist call: active

## O=c1ccc2ccccc2o1
OR51L1 (Homo sapiens)
  odorant receptor agonist call: inactive
OR52D1 (Homo sapiens)
  odorant receptor agonist call: inactive

## c1ccccc1
OR51L1 (Homo sapiens)
  odorant receptor agonist call: inactive

## CC(=O)C=CC1=C(C)CCCC1(C)C
OR52D1 (Homo sapiens)
  odorant receptor agonist call: active

## CCCCCCOC(C)=O
OR51L1 (Homo sapiens)
  odorant receptor agonist call: inactive

## COc1cc(C(=O)O)ccc1O
OR51L1 (Homo sapiens)
  odorant receptor agonist call: inactive

## O=C(O)C=Cc1ccccc1
OR52D1 (Homo sapiens)
  odorant receptor agonist call: active

## CCOC(=O)C(C)C
OR51L1 (Homo sapiens)
  odorant receptor agonist call: inactive
OR52D1 (Homo sapiens)
  odorant receptor agonist call: inactive

## CCCCCCCCCO
OR51L1 (Homo sapiens)
  odorant receptor agonist call: inactive
OR52D1 (Homo sapiens)
  odorant receptor agonist call: active

## CC1CCC(C(C)C)C(=O)C1 (configuration not stated)
OR52D1 (Homo sapiens)
  odorant receptor agonist call: inactive

## CCCCCC(=O)CC
OR51L1 (Homo sapiens)
  odorant receptor agonist call: inactive
OR52D1 (Homo sapiens)
  odorant receptor agonist call: active

## CCCCCC(=O)OC
OR52D1 (Homo sapiens)
  odorant receptor agonist call: inactive

## CCCCCCC(C)=O
OR51L1 (Homo sapiens)
  odorant receptor agonist call: inactive
OR52D1 (Homo sapiens)
  odorant receptor agonist call: inactive

## CCCCCCC(=O)[O-].[H+]
OR51L1 (Homo sapiens)
  odorant receptor agonist call: inactive
OR52D1 (Homo sapiens)
  odorant receptor agonist call: active

## c1ccc2ncccc2c1
OR52D1 (Homo sapiens)
  odorant receptor agonist call: inactive

## CCCCCC(O)CC (configuration not stated)
OR52D1 (Homo sapiens)
  odorant receptor agonist call: inactive

## CCCCCCCCCC(=O)OCC
OR52D1 (Homo sapiens)
  odorant receptor agonist call: inactive

## Cc1ccc(C(C)C)c(O)c1
OR52D1 (Homo sapiens)
  odorant receptor agonist call: inactive

## CCCCCCCCCC(=O)OC
OR52D1 (Homo sapiens)
  odorant receptor agonist call: inactive

## CC(=O)C(C)O (configuration not stated)
OR52D1 (Homo sapiens)
  odorant receptor agonist call: active

## CCCCCCCC(C)O (configuration not stated)
OR52D1 (Homo sapiens)
  odorant receptor agonist call: active

## Cc1cnccn1
OR52D1 (Homo sapiens)
  odorant receptor agonist call: inactive

## COc1ccccc1
OR52D1 (Homo sapiens)
  odorant receptor agonist call: active

## CCCCCCCCCCC(C)=O
OR52D1 (Homo sapiens)
  odorant receptor agonist call: inactive

## CCCCCCCC(=O)OCC
OR52D1 (Homo sapiens)
  odorant receptor agonist call: inactive

## CCCCC(CC)CO (configuration not stated)
OR52D1 (Homo sapiens)
  odorant receptor agonist call: inactive

## CCCCCCC(=O)CC
OR52D1 (Homo sapiens)
  odorant receptor agonist call: active

## CCCCCCCCCCCCO
OR52D1 (Homo sapiens)
  odorant receptor agonist call: inactive

## CC(C)=CCCC(C)=CC#N
OR52D1 (Homo sapiens)
  odorant receptor agonist call: active

## C=C(C)C1CC=C(C)CC1 (configuration not stated)
OR52D1 (Homo sapiens)
  odorant receptor agonist call: inactive

## CCCCCCCCC(=O)OCC
OR52D1 (Homo sapiens)
  odorant receptor agonist call: inactive

## c1ccc2[nH]ccc2c1
OR52D1 (Homo sapiens)
  odorant receptor agonist call: inactive

## CC(=O)CCC=C(C)C
OR52D1 (Homo sapiens)
  odorant receptor agonist call: active

## c1ccc2scnc2c1
OR52D1 (Homo sapiens)
  odorant receptor agonist call: active

## CCCCCCCCCCCC(=O)O
OR52D1 (Homo sapiens)
  odorant receptor agonist call: inactive

## CCCCCCC(=O)OC
OR52D1 (Homo sapiens)
  odorant receptor agonist call: active

## CCCCCCCC(=O)OC
OR52D1 (Homo sapiens)
  odorant receptor agonist call: inactive

## CCCCCCCCC(C)=O
OR52D1 (Homo sapiens)
  odorant receptor agonist call: active

## Cc1occc(=O)c1O
OR52D1 (Homo sapiens)
  odorant receptor agonist call: inactive

## CCCCCC1C(=O)CCC1CC(=O)OC (configuration not stated)
OR52D1 (Homo sapiens)
  odorant receptor agonist call: inactive

## CCCCC(O)CCC (configuration not stated)
OR52D1 (Homo sapiens)
  odorant receptor agonist call: inactive

## CSC
OR52D1 (Homo sapiens)
  odorant receptor agonist call: inactive

## CCCCCCCCC(=O)OC
OR52D1 (Homo sapiens)
  odorant receptor agonist call: inactive

## CCCC(=O)SC
OR52D1 (Homo sapiens)
  odorant receptor agonist call: active

## CCCCCCCCCCCC=O
OR52D1 (Homo sapiens)
  odorant receptor agonist call: inactive

## CCCCOC(=O)CCC
OR52D1 (Homo sapiens)
  odorant receptor agonist call: active

## COc1nccnc1CC(C)C
OR52D1 (Homo sapiens)
  odorant receptor agonist call: active

## CCCCCCC1CCC(=O)O1 (configuration not stated)
OR52D1 (Homo sapiens)
  odorant receptor agonist call: inactive

## CCCCCC(=O)OCC
OR52D1 (Homo sapiens)
  odorant receptor agonist call: active

## CC(=O)OCCC(C)C
OR52D1 (Homo sapiens)
  odorant receptor agonist call: active
